Series [1] can be described thus: Antitumor activity against mouse S180A cells allografted in CD-1 mouse assessed as average survival at maximum effective dose administered qd for 6 days relative to control. The class given is functional.
The nature of series [2]: Antitumor activity against mouse S180A cells allografted in CD-1 mouse assessed as dose required for maximum increase in mouse survival administered qd for 6 days. The format is functional.
The species entered for series [3] is Rattus norvegicus. Nature of the series: Inhibition of ribonucleoside-diphosphate reductase in rat hepatoma cells relative to 4-(m-amino)phenyl-2-formylpyridine thiosemicarbazone. The format is cell-based.
The nature of series [4]: Antitumor activity against mouse S180A cells allografted in CD-1 mouse assessed as average survival at maximum effective dose administered qd for 6 days (reference value: 12.6 +/- 0.6 days). The format is functional.
Series [5] relates to Mus musculus. Nature of the series: Toxicity in CD-1 mouse allografted with mouse S180A cells assessed as change in body weight at maximum effective dose administered qd for 6 days (reference value: 18.2%). To be noted: 144 h. The format is organism-based.
For series [6], the species on record is Rattus norvegicus. Nature of the series: Inhibition of ribonucleoside-diphosphate reductase in rat hepatoma cells relative to 5-hydroxy-2-formylpyridine thiosemicarbazone. The format is cell-based.
Series [7] concerns S180A. Nature of the series: Antitumor activity against mouse S180A cells allografted in CD-1 mouse assessed as increase in mouse survival administered qd for 6 days. The format is functional, cell-based. In a few lines: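 Adult female CD-1 mice given Sarcoma 180 ascites cells taken from a donor mouse carrying a 7-day tumor. Drug dosed once daily for six consecutive days, starting 24 h after implantation, across 5-100 mg/kg/day. Read-out is average survival time, with mice alive at 50 days counted as 50-day survivors. %T/C = treated/control × 100. Value reported at the maximum effective daily dose.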

Calls of active or inactive are those of the source. No cut-off for these calls is given here.

As to `Cc1cnc(/C=N/NC(N)=S)c2cccc(N)c12`, the T/C in series [1] came out at 303%. Besides, the Activity in series [2] was 10 mg/kg; in series [5], -4.8%. The fold change (FC) in series [3] amounted to 2; in series [6], 60. In series [4], the Survival was 38.2 days.
As for `N/C(S)=N/N=C/c1ccc(O)cn1`, the T/C in series [1] was found to be 241%. In addition, the Activity was 60 mg/kg in series [2] and -3.3% in series [5]. In addition, in series [4], the Survival turned out to be 30.4 days.
For `NC(=S)N/N=C/c1nccc2c(N)cccc12`, in that order: 296%, 40 mg/kg, -8.5% and 37.3 days.
In the same order, the values of `NC(=S)N/N=C/c1nccc2ccccc12` are 311%, 40 mg/kg, -5.1% and 39.2 days.
Take `Cc1cnc(/C=N/NC(N)=S)c2cccc([N+](=O)[O-])c12`: in series [7], the result was inactive.
